Compound activity from PubChem BioAssay.
Platelet DG rel – modulates dense granule release in human platelets | inhibition, %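 (compounds screened at 7.5 µM in platelet-rich plasma)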 | AID 1663 | 0.22% of 300,000 active | human platelet-rich plasma, SFLLRN dense granule ATP release, luminescence;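 active means mean replicate score, as percent of positive control, at or above 50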
SENP8 block-1 – blocks the human protease SENP8; Q96LD8; purified SENP8, Z-RLRGG-aminoluciferin cleavage, luminescence; inhibition, % at 10 µM; 1.2% of 330,000 active; AID 2540; in the data active means inhibition above about 50%
SENP6 block – SENP6 protease inhibition | Q9GZR1 | Recombinant SENP6 catalytic domain, aminoluciferin luminescence | inhibition, % at 10 µM | 1.8% of 330,000 active;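 active means inhibition above about 50% at the single tested dose, limit read from the data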
Target sequence (Q9GZR1 628-1112 limits assumed): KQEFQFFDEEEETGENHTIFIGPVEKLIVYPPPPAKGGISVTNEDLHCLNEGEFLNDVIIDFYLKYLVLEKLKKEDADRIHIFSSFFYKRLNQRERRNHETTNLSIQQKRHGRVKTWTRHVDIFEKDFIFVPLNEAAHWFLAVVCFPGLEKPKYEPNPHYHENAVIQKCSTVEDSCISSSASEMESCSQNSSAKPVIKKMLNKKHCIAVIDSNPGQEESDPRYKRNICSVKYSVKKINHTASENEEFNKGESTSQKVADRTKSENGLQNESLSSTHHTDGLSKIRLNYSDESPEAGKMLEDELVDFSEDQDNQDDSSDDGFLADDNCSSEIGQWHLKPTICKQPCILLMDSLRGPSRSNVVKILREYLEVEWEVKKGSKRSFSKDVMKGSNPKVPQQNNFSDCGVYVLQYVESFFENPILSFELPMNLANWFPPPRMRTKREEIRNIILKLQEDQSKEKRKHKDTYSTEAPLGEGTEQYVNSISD
SENP7 block – blocks the human protease SENP7 | 1.5% of 330,000 active | recombinant SENP7, Z-RLRGG-aminoluciferin luminescence, 40 min | AID 434973 | inhibition, % at 5 µM;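 active means inhibition above about 50% at the single test dose, limit read from the data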
SENP1 FRET inh – SENP1 (human) catalytic domain inhibition. Q9P0U3. recombinant SENP1 catalytic domain, CyPet-SUMO1-YPet FRET cleavage. inhibition, % at 10 µM. 0.21% of 360,000 active;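 active means inhibition at least 30% at 10 µM, raw YFP signal under a set limit, fluorescence ratio 0.5 to 1.5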
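Material – human SENP1 catalytic domain · Input – SENP1 enzyme, 20 pM final · Compound dosing – single concentration of 10 µM compound, 0.5% DMSO final · Timing – enzyme reaction for 50 min at room temperature, dark · Measured by – FRET fluorescence in CFP and YFP emission channels · Control set – no-enzyme wells low, DMSO-plus-enzyme wells high control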
SENP8 block-2 – blocks human SENP8 cleavage of Nedd8 substrate; Q96LD8; recombinant SENP8, Nedd8 substrate fluorescence; inhibition, % at 20 µM; 0.64% of 360,000 active; AID 602440; in the data active means inhibition mostly above about 40%, no sharp cut-off; inactive means mostly below about 27%
SENP8 conf – human SENP8 inhibition, confirmed; shares compounds with SENP7 block; Recombinant SENP8, Z-RLRGG-aminoluciferin luminescence, 60 min; inhibition, % at 12.5 µM; 40% of 6,200 active;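 active means mean inhibition across replicates above about 50%, limit read from the data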
SENP6 confirm – confirmation of human SENP6 protease inhibitors; shares compounds with SENP7 block; recombinant SENP6, Z-RLRGG-aminoluciferin luminescence; inhibition, % at 12.5 µM; 58% of 6,200 active
SENP7 confirm – human SENP7 inhibition, confirmed; shares compounds with SENP7 block; recombinant SENP7, Z-RLRGG-aminoluciferin luminescence, 40 min; inhibition, % at 12.5 µM; 69% of 6,200 active; AID 488917
Casp3 SENP sel – caspase-3 inhibition (SENP selectivity assay) | inhibition, % at 12.5 µM | 60% of 6,200 active | shares compounds with SENP7 block | purified caspase-3, Z-DEVD-aminoluciferin luminescence, 60 min;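 active means mean inhibition above about 50%, limit read from the data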
Target sequence (P42574 28-227 limits assumed): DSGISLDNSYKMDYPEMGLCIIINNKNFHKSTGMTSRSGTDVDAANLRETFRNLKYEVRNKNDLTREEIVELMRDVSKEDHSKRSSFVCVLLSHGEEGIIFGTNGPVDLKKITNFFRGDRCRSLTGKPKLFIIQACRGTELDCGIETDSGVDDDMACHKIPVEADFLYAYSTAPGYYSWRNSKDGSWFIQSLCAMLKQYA
SENP luc ctr – counter-screen for SENP inhibitors: luminescence interference; Pre-incubated SENP8/Z-RLRGG-aminoluciferin, luciferase luminescence interference; inhibition, % at 12.5 µM; 39% of 6,200 active; shares compounds with SENP7 block;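 active means mean inhibition above about 50% when retested at one dose, limit read from the data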
Of the large screens only hits and unclear results are named; the others gave an inactive call (follow-up assays come after a bar, where shown). Shown are actives, neighbours in structure and some others; about 2.6% of the full set was active somewhere.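 How the source made its calls, unless noted: active means mean inhibition above about 50% in the one-dose retest (limit read from the data); inactive means the rest.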

c1csc(-c2nc3ccccc3[nH]2)c1	SENP6 block 53.0 (no result: Platelet DG rel) | SENP8 conf inactive | SENP6 confirm inactive | SENP7 confirm 69.2 | Casp3 SENP sel 65.9 | SENP luc ctr inactive
O=C(Nc1ccc(Cl)cn1)c1ccc2c(Cl)c3c(nc2c1)CCC3	SENP7 block 71.3 | SENP8 conf inactive | SENP6 confirm inactive | SENP7 confirm inactive | Casp3 SENP sel inactive | SENP luc ctr inactive
Cc1ccc(NC(=O)c2ccccc2)cc1	SENP7 block 50 | SENP8 conf inactive | SENP6 confirm inactive | SENP7 confirm 78 | Casp3 SENP sel 72 | SENP luc ctr 54
COC(=O)c1ccccc1NC(=S)N1CCN(c2ccc(OC)cc2)CC1	none
O=[N+]([O-])c1ccccc1-c1ccc(C(=S)N2CCCC2)o1	none
NS(=O)(=O)c1ccc(NN=C2CCCCC2)c([N+](=O)[O-])c1	none
COc1ccccc1/C=C/C(=O)Nc1ccc2c(c1)OCCO2	SENP8 block-1 51.6, SENP6 block 67.4, SENP7 block 60.0 | SENP8 conf 68.2 | SENP6 confirm 66.1 | SENP7 confirm 86.1 | Casp3 SENP sel inactive | SENP luc ctr 63.0
CC(C)n1c(-c2ccc(N(C)C)cc2)nc2ccccc21	none (no result: Platelet DG rel)
O=C(c1cc(-c2cccc(O)c2)on1)N1CCCCC1	SENP8 block-1 61, SENP7 block 68 | SENP8 conf inactive | SENP6 confirm 67 | SENP7 confirm 91 | Casp3 SENP sel 78 | SENP luc ctr 73
COc1cccc(/C(C)=N/N=C(\C)c2cccc(OC)c2)c1	SENP8 block-1 61, SENP6 block 81, SENP7 block 66 | SENP8 conf inactive | SENP6 confirm 56 | SENP7 confirm 85 | Casp3 SENP sel 55 | SENP luc ctr inactive
CCOc1ccc(S(=O)(=O)N2CCN(C(=O)c3cc4ccccc4o3)CC2)cc1	none (no result: Platelet DG rel)
O=C(O/N=C1/CCSc2ccccc21)c1ccccc1	SENP8 block-1 79.1, SENP6 block 89.2, SENP7 block 73.9 | SENP8 conf 90.3 | SENP6 confirm 89.4 | SENP7 confirm 98.0 | Casp3 SENP sel 79.0 | SENP luc ctr 74.8
Fc1ccc(-c2nc3n(n2)Cc2ccccc2-3)cc1	SENP8 block-1 95, SENP6 block 100, SENP7 block 99 (no result: Platelet DG rel) | SENP8 conf 93 | SENP6 confirm 98 | SENP7 confirm 102 | Casp3 SENP sel 98 | SENP luc ctr 64
O=C(N/N=C/c1ccccc1)c1n[nH]c2c1CCCC2	SENP6 block 58.3, SENP7 block 50.1 | SENP8 conf inactive | SENP6 confirm inactive | SENP7 confirm 69.2 | Casp3 SENP sel 76.5 | SENP luc ctr inactive
COc1cc(CNC(=O)Nc2nnc([C@@H]3C[C@H](O)[C@@H](CO)O3)s2)cc(OC)c1OC	none (no result: Platelet DG rel, SENP8 block-1, SENP6 block, SENP7 block)
C=CCn1c(SCc2nc(N)nc(N3CCCCC3)n2)nnc1-c1ccco1	SENP7 block 61 | SENP8 conf inactive | SENP6 confirm inactive | SENP7 confirm inactive | Casp3 SENP sel inactive | SENP luc ctr inactive
O=c1oc2cc(O)c(Cl)cc2c2ccccc12	SENP6 block 60.9 | SENP8 conf 50.2 | SENP6 confirm inactive | SENP7 confirm 73.3 | Casp3 SENP sel 67.9 | SENP luc ctr inactive
C=CCN(CC=C)c1cnn(-c2nc3ccccc3[nH]2)c(=O)c1Cl	SENP8 block-1 58.0, SENP6 block 86.6, SENP7 block 76.5 | SENP8 conf 71.0 | SENP6 confirm 76.6 | SENP7 confirm 94.3 | Casp3 SENP sel 91.2 | SENP luc ctr inactive
Cc1onc(-c2ccccc2)c1C(=O)NNC(=S)NC(=O)c1ccc2c(c1)OCO2	none
O=C(/C=C/c1ccccc1)Nc1cc(NC(=O)/C=C/c2ccccc2)cc(C(=O)O)c1	none
COc1ccc(CC(=O)NCc2cccc(Cl)c2)cc1S(=O)(=O)N1CCOCC1	none (no result: Platelet DG rel, SENP8 block-1, SENP6 block, SENP7 block)
CCOc1ccc(OCC)c(NC(=O)CSCCc2ccccn2)c1	SENP6 block 82 | SENP8 conf inactive | SENP6 confirm inactive | SENP7 confirm inactive | Casp3 SENP sel inactive | SENP luc ctr inactive
COc1ccc(C)c2sc(N(CCN(C)C)C(=O)c3cccc(N4C(=O)CCC4=O)c3)nc12	none
CCN1C(=O)[C@H]2[C@@H](c3ccc(C)cc3)N[C@]3(CCCN(Cc4ccc(F)cc4)C3=O)[C@H]2C1=O	none (no result: Platelet DG rel, SENP8 block-1, SENP6 block, SENP7 block)
ON=Cc1ccnc2ccccc12	none (no result: Platelet DG rel, SENP8 block-1, SENP6 block, SENP7 block)
CCS(=O)(=O)c1ccc(N=Nc2ccc(O)c3ncccc23)c(OC)c1	none
O=C(O)c1ccccc1Nc1ccccc1	none (no result: Platelet DG rel)
O=C(O)c1cccc(NC(=O)c2ccc3c(c2)C(=O)N(C2CCCCC2)C3=O)c1	SENP8 block-1 93.0, SENP6 block 94.7, SENP7 block 97.2 | SENP8 conf 83.4 | SENP6 confirm 81.0 | SENP7 confirm 100.2 | Casp3 SENP sel 61.7 | SENP luc ctr inactive
Cc1ccc(C(=O)N2CCCC(N3CCN(c4ccccc4C)CC3)C2)c(=O)[nH]1 (stereo not drawn)	none
COc1cc(-c2coc3c(C(=O)NCc4ccc(C(F)(F)F)cc4)cccc23)ccc1O	none (no result: Platelet DG rel, SENP8 block-1, SENP6 block, SENP7 block)
O=C(NCc1ccccc1)c1cc2ccc(O)cc2oc1=O	SENP8 block-1 97, SENP6 block 95, SENP7 block 96 | SENP8 conf 98 | SENP6 confirm 98 | SENP7 confirm 102 | Casp3 SENP sel 98 | SENP luc ctr 97
c1cc2c3c(cccc3c1)C(N1CCOCC1)=N2	SENP6 block 76 | SENP8 conf inactive | SENP6 confirm inactive | SENP7 confirm inactive | Casp3 SENP sel inactive | SENP luc ctr inactive
CN1CCc2nc(SCC(=O)Nc3cccc(F)c3)c(C#N)c(-c3cccs3)c2C1	SENP8 block-1 57, SENP6 block 77, SENP7 block 60 | SENP8 conf inactive | SENP6 confirm inactive | SENP7 confirm inactive | Casp3 SENP sel inactive | SENP luc ctr inactive
CCc1nc2ccccc2c(C(=O)OCC(=O)N2CC(C)OC(C)C2)c1C (stereo not drawn)	none
COc1ccccc1NC(=O)CCN1C(=O)c2ccccc2S1(=O)=O	none
Nc1cc(Cl)nc(N/N=C/c2ccc([N+](=O)[O-])cc2)n1	none
COc1ccc(CN2C(=O)Cc3c2nc(N)c2c(N)nc(N4CCOCC4)c(C#N)c32)cc1	SENP6 block 65.6 | SENP8 conf inactive | SENP6 confirm inactive | SENP7 confirm inactive | Casp3 SENP sel inactive | SENP luc ctr inactive
